Jurkat NFkB inh – lowers PMA/ionomycin-induced NF-kB signal in Jurkat cells; PMA/ionomycin-induced NF-kB luciferase reporter, luminescence; 330,000 tested, 0.53% active; inhibition, % at 4 µM; in the data active = inhibition above about 50%
CHOP inhibitor – CHOP inhibition in unfolded protein response | 220,000 tested, 3.8% active | inhibition, % at 10 µM | CHO-K1 CHOP-promoter luciferase, tunicamycin-induced, 15-18 h;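 active = compounds that reduced the stress-induced luciferase reporter signal by more than about 70% of percent inhibition, limit read from the data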
XBP1 UPR activ – adaptive UPR (XBP1) activation; CHO-XBP1 luciferase reporter, IRE1-XBP1 UPR activation, luminescence; percent of tunicamycin response, DMSO as zero; activation, % at 20 µM; 330,000 tested, 0.33% active;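 active = versus positive control, 20 µM dose yields 30% or more activation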
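Material: CHO cell line with stable XBP1 luciferase reporter; buffer or medium: F12 medium containing 10% fetal bovine serum; compound: single point, 20 µM final compound, 1% DMSO; incubation: 6 h treatment, 37 °C; measured by: glow luminescence from Steady-Glo reagent; evaluation: activation, % of tunicamycin; control set: tunicamycin high, DMSO low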
697 NFkB inh – inhibitors of the PMA/ionomycin-induced NF-kB reporter in 697 B cells; 697 B-cell NF-kB luciferase reporter, 16 h; inhibition, % at 4 µM; 330,000 tested, 0.33% active; in the data active = inhibition above about 35%
UPR CHOP act – activators of apoptotic arm of unfolded protein response (CHOP). CHO-CHOP luciferase reporter, UPR activation, luminescence; percent of tunicamycin response over DMSO baseline. activation, % at 10 µM. 330,000 tested, 0.34% active. AID 449763;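 active = at 10 µM dose, activation of 40% or more, normalized to positive control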
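Material: CHO-CHOP cells, stable luciferase reporter of PERK-eIF2a-CHOP signalling; quantity: 500 reporter cells seeded per well; buffer or medium: F12 medium containing 10% fetal bovine serum; compound: one dose, 10 µM in 0.5% DMSO; incubation: 6 h compound treatment, 37 °C; measured by: Steady-Glo luciferase luminescence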
CHOP inh conf – confirmation of CHOP induction inhibitors; shares compounds with CHOP inhibitor; CHO-CHOP promoter luciferase reporter, tunicamycin-induced, luminescence; inhibition, % at 10 µM; 2,100 tested, 45% active;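 active = mean of three repeat readings of reporter signal inhibition above a set limit, cut at about 70% in these data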
Jurkat NFkB conf – inhibitors of the PMA/ionomycin-induced NF-kB reporter in Jurkat cells, retest; Jurkat NF-kB luciferase, 16 h; inhibition, % at 4 µM; 2,700 tested, 27% active; AID 435020; shares compounds with Jurkat NFkB inh;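 active = inhibition reaching about 45% at 4 µM in either replicate, limit read from the data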
697 NFkB conf – lowers PMA/ionomycin-induced NF-kB signal in 697 B cells | shares compounds with 697 NFkB inh | inhibition, % at 4 µM | 2,000 tested, 35% active | 697 B-cell NF-kB luciferase, 16 h; in the data active = inhibition mostly above about 28%, no sharp cut-off; inactive = mostly below about 22%
Of the large screens only hits and unclear results are named; the others gave an inactive call (follow-up assays come after a bar, where shown). Shown is part of a subset that was picked to be rich in hits.

C=CCSc1nc2ccccc2n1C(=O)/C=C/c1cc(OC)c(OC)c(OC)c1	Jurkat NFkB inh 64, CHOP inhibitor 111 | CHOP inh conf 109 | Jurkat NFkB conf inactive
Cc1nn(Cc2c(Cl)cccc2Cl)c(C)c1NC(=O)c1cc(C(C)C)on1	none (no result: CHOP inhibitor) | CHOP inh conf 96 | 697 NFkB conf inactive
COc1ccc(-c2c(-c3ccc(OCC(=O)NN)cc3O)n[nH]c2C)cc1OC	none (no result: CHOP inhibitor)
COc1ccc(-c2ccc(OC)c([C@H]3[C@H]4C=CC[C@@H](C)[C@@H]4C(=O)N3Cc3ccccc3)c2)cc1OC	none
COC(=O)c1ccccc1NC1=C/C(=N\S(=O)(=O)c2cccs2)c2ccccc2C1=O	Jurkat NFkB inh 52, CHOP inhibitor 107 | CHOP inh conf 109 | Jurkat NFkB conf 66
Cc1ccc(-c2nc(-c3ccccn3)no2)cc1	Jurkat NFkB inh 69 (no result: CHOP inhibitor) | CHOP inh conf 124 | Jurkat NFkB conf 79
COc1ccc(CN(C)C(=O)Cn2ccc(N)nc2=O)cc1OC	none (no result: CHOP inhibitor)
COc1ccc(C2c3c(-c4ccccc4O)n[nH]c3C(=O)N2Cc2ccco2)cc1OC (centres undefined)	none
O=C(Nc1nccs1)c1ccc2ccccc2c1	none (no result: CHOP inhibitor) | Jurkat NFkB conf inactive
Cc1nc(N)sc1-c1csc(N(C)c2ccc(O)cc2)n1	none
FC(F)Oc1ccc(/C=N/n2c(Cc3ccc(Br)cc3)n[nH]c2=S)cc1	none (no result: CHOP inhibitor)
CN1CCN(c2ccc(NC(=O)c3ccc4ccccc4c3)cc2)CC1	none (no result: CHOP inhibitor) | Jurkat NFkB conf inactive
C=CCn1c2ccccc2c(=O)c2cc(C#CC3(O)CCCCC3)ccc21	none (no result: CHOP inhibitor) | Jurkat NFkB conf inactive
Cc1ccsc1C(=O)N/N=C/c1ccc2c(c1)OCO2	none | Jurkat NFkB conf inactive
Cc1c(C(=O)N/N=C/c2ccc(Cl)cc2)[nH]c2ccc(Cl)cc12	Jurkat NFkB inh 52, CHOP inhibitor 98 | CHOP inh conf inactive | Jurkat NFkB conf 51
COc1ccc(NC(=O)/C(Cl)=C(/Cl)S(=O)Cc2ccc(Cl)cc2)cn1 (centres undefined)	Jurkat NFkB inh 101, CHOP inhibitor 107 | CHOP inh conf 140 | Jurkat NFkB conf 99
Cc1cc(/C=N/n2cnnc2)c(C)n1-c1ccc(OCc2ccc(Cl)cc2)cc1	Jurkat NFkB inh 52, CHOP inhibitor 99 | CHOP inh conf 91 | Jurkat NFkB conf inactive
CC1C/C(=C/c2ccccn2)C(=O)/C(=C/c2ccccn2)C1 (centres undefined)	Jurkat NFkB inh 91, CHOP inhibitor 108 | CHOP inh conf 113 | Jurkat NFkB conf inactive
O=C(Nc1cc(Cl)ccn1)C1(c2ccccc2)CC1(Cl)Cl (centres undefined)	none
COc1cccc(/C=N/NC(=O)c2ccc(N3CCCC3=O)cc2)c1	none (no result: CHOP inhibitor) | 697 NFkB conf inactive
O=C(COC(=O)c1cc2ccccc2oc1=O)Nc1ccc(F)cc1F	none
COc1ccc(CC(=O)Nc2cccc(-c3nnc(-c4cccc(C)c4)o3)c2)cc1OC	Jurkat NFkB inh 51 (no result: CHOP inhibitor) | CHOP inh conf 113 | Jurkat NFkB conf 61
CCCCS(=O)(=O)/C=C\C=C/S(=O)(=O)CCCC	Jurkat NFkB inh 90 (no result: CHOP inhibitor) | CHOP inh conf 127 | Jurkat NFkB conf 63
NC(N)=N/N=C/c1ccc(OCc2ccccc2Cl)cc1	Jurkat NFkB inh 63, CHOP inhibitor 97 | CHOP inh conf inactive | Jurkat NFkB conf inactive
Cn1c(=O)cc(OCCCC(=O)NCCC2=CCCCC2)c2ccccc21	none
O=C1CC(c2ccccc2Br)c2cc3c(cc2N1)CCC3 (centres undefined)	Jurkat NFkB inh 55, CHOP inhibitor 101 | CHOP inh conf inactive | Jurkat NFkB conf inactive
O=C(O)c1cccc(COc2ccccc2Cl)c1	Jurkat NFkB inh 82, CHOP inhibitor 104, 697 NFkB inh 67 | CHOP inh conf 132 | Jurkat NFkB conf 78 | 697 NFkB conf 43
Oc1ccc(F)cc1-c1cc(-c2ccc3c(c2)OCCO3)n[nH]1	CHOP inhibitor 99 | CHOP inh conf inactive | Jurkat NFkB conf inactive

Compound activity: PubChem BioAssay, several laboratories
